Experiments:
[1] = species: Oryctolagus cuniculus; assay: Relative potency evaluated (relative potency = IC50 of compound / IC50 of nifedipine) in rabbit; type: functional
[2] = species: Oryctolagus cuniculus; assay: Blockade of calcium-evoked contractions evaluated in depolarized rabbit aortic strips; type: functional; details: Aorta
In short: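 Male New Zealand rabbit thoracic aorta, helicoidal strips, 2.5 g preload, Krebs–bicarbonate, 37 °C, 95% O2/5% CO2, pH 7.4. After 1 h equilibration, depolarized with 35 mM K+; 1.5 mM Ca2+ added 10 min later, repeated until reproducible. Compound at increasing concentrations from 20 min before and during Ca2+ addition; responses normalized to initial tension; IC50 by Finney method.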

[3] = molecular target: T1, Voltage-dependent L-type calcium channel subunit alpha-1C (Oryctolagus cuniculus, UniProt P15381); assay: Selectivity index was measured as the IC50 needed to depress the heart beat divided by IC50 needed to block [Ca2+] contractions in rabbit aortic strips; type: functional, tissue-based, Aorta
[4] = species: Oryctolagus cuniculus; assay: Inhibition of electrically stimulated rabbit left atria contraction; type: functional
In short: (§1)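 Rabbit left atria electrically driven (1 Hz, 10 ms, twice threshold voltage), equilibrated 1–1.5 h. Compounds added cumulatively (10^-10–10^-6 M), diluted from DMSO stocks into Krebs–Henseleit, final DMSO <0.1%. Isometric force recorded; IC50 from contractile force relative to initial control values, with 95% confidence limits.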

[5] = species: Oryctolagus cuniculus; assay: Recovery of the initial contraction of rabbit aortic strips, blocked at 10e-7 M concentration.; details: Aorta
[6] = test system: Rattus norvegicus; assay: Systolic blood pressure after administration of a single oral dose (20 mg/kg) in spontaneously hypertensive rats; type: functional
In short: (§2)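 Conscious SHR trained 2 weeks, warmed at 31 ± 1 °C for 2 h; tail plethysmography SBP, mean of five readings; only rats above 170 mmHg used. After 24 h fasting, 20 mg/kg by gavage in 20% PEG-400/0.5% methylcellulose (10 mL/kg); SBP change read 1 h post-dose, n = 12.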

[7] = species: Oryctolagus cuniculus; assay: Inhibition of electrically stimulated rabbit left atria contraction.; type: functional; in short: as §1
[8] = species: Rattus norvegicus; assay: Reducing systolic blood pressure in spontaneously hypertensive rats.; type: functional; details: Artery; in short: as §2
[9] = species: Rattus norvegicus; assay: Compound evaluated for reducing diastolic blood pressure in spontaneously hypertensive rats.; type: functional; details: Artery
In short: (§3)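 Anesthetized (pentobarbitone 70 mg/kg ip) Okamoto SHR, 290 ± 30 g; carotid pressure, femoral vein dosing. Cumulative increasing iv bolus doses of 1, 3, 6, 10, 20, 30 µg/kg in PEG-400 (0.1 mL/kg), each recorded 15 min; ED25 for lowering SBP and DBP and duration of hypotensive action estimated.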

[10] = species: Rattus norvegicus; assay: Duration of action in spontaneously hypertensive rats.; type: functional; in short: as §3
[11] = test system: Rattus norvegicus; assay: Systolic blood pressure after administration of a single oral dose (20 mg/kg) in spontaneously hypertensive rats.; type: functional; in short: as §2
[12] = species: Oryctolagus cuniculus; assay: Maximum contractile force in rabbit aorta strips; type: functional
In short: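 Rabbit aortic strips, after equilibration in Ca2+-free Krebs, switched to buffer with 10 mM K+. Repeated 1.5 mM Ca2+ pulses until reproducible. Increasing compound concentrations each given 10 min before a further 1.5 mM Ca2+ pulse. Maximum contractile force (mg) taken as vasoconstrictor effect; data as mean ± SEM at 10^-6 M.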

[13] = species: Oryctolagus cuniculus; assay: Relative potency was evaluated. (relative potency = IC50 of compound / IC50 of nifedipine); type: functional
[14] = molecular target: T1, Voltage-dependent L-type calcium channel subunit alpha-1C; assay: Blockade of calcium-evoked contractions in depolarized aortic strips; type: functional, tissue-based, Aorta

T1 sequence (P15381 whole entry): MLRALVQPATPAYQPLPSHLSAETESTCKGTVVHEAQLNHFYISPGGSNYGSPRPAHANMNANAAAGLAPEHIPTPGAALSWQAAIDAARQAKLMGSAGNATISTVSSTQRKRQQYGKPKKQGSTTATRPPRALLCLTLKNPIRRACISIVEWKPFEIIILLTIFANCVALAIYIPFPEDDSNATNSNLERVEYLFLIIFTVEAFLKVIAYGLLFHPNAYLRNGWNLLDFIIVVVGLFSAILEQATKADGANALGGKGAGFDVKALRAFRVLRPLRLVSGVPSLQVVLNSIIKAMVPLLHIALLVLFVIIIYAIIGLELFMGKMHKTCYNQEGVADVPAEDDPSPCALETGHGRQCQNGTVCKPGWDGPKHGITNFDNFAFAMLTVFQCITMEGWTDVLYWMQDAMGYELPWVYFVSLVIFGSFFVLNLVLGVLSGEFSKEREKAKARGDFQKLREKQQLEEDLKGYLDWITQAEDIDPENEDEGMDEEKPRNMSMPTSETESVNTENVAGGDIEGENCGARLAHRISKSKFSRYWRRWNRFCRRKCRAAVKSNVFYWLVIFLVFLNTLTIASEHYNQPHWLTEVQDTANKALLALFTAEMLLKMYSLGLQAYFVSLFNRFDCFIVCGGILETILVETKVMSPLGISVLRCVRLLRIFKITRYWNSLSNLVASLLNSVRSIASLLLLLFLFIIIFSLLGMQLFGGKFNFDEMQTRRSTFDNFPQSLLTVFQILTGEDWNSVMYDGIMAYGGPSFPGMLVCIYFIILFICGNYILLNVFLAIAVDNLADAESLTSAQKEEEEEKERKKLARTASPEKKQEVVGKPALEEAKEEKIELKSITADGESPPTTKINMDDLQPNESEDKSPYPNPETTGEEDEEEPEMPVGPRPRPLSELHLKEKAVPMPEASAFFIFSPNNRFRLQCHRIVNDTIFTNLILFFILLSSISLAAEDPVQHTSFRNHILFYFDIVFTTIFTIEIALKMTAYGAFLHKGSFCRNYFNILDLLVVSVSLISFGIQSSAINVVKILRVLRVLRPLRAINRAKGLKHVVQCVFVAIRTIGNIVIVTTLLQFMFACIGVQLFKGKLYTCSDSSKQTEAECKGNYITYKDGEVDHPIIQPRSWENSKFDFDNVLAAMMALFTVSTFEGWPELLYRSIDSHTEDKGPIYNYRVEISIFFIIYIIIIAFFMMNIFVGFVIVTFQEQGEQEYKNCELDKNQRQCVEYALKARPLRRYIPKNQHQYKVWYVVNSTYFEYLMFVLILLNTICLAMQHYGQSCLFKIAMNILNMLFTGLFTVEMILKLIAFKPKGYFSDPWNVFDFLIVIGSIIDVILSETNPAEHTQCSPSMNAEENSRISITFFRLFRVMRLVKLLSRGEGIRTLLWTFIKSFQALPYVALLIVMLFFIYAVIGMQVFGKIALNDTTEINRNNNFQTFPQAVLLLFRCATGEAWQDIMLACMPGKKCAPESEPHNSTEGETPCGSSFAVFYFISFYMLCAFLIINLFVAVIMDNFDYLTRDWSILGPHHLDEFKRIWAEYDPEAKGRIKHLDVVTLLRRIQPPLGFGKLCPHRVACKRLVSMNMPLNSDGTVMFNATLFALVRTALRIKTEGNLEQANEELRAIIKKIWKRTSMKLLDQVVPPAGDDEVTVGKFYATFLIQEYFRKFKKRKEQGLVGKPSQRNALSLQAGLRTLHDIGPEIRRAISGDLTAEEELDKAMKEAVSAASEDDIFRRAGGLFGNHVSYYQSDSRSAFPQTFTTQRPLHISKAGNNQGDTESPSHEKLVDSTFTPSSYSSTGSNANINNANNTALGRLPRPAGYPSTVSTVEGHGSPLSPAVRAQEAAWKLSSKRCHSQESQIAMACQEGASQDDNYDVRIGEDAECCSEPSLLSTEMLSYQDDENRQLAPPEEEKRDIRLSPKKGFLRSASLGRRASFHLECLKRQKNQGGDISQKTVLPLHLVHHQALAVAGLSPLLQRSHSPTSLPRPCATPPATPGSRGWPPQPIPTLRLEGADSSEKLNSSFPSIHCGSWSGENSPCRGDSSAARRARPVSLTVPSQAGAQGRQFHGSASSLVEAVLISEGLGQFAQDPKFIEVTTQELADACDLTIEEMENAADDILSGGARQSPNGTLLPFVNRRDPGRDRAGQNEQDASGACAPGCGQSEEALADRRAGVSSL

IC50 [2] | IC50 [4] | IC50 [7] | IC50 [14] | SMILES | Relative potency [1] | Selectivity index [3] | Recovery [5] | SBP change [6] | ED25 [8] | ED25 [9] | Duration [10] | SBP change [11] | Max contractile force [12] | Relative potency [13]
0.0014 µM | 0.168 µM |  |  | CC1=NC(C)=C(C(=O)OCCCN2C(=O)c3ccccc3S2(=O)=O)C(c2ccccc2C(F)(F)F)/C1=C(\O)OCC1CCCCO1 (centres undefined) | 2.1 | 121 | 5% |  |  |  |  |  |  | 
0.0021 µM |  | 0.157 µM |  | CC1=NC(C)=C(C(=O)OCCCN2C(=O)c3ccccc3S2(=O)=O)C(c2cccc(Cl)c2Cl)/C1=C(\O)OC(C)C (centres undefined) | 1.4 | 75 | 0% | 11% |  |  |  |  |  | 
0.0018 µM |  | 0.353 µM |  | CCO/C(O)=C1\C(C)=NC(C)=C(C(=O)OCCCN2C(=O)c3ccccc3S2(=O)=O)C1c1cccc(Cl)c1Cl (centres undefined) | 1.6 | 200 | 0% | 36% | 0.015 mg/kg | 0.012 mg/kg | 2 min |  |  | 
0.0003 µM |  | 0.037 µM |  | CC1=NC(C)=C(C(=O)OCCN2C(=O)c3ccccc3S2(=O)=O)C(c2cccc([N+](=O)[O-])c2)/C1=C(\O)OC(C)C (centres undefined) | 9.7 | 137 | 0% |  |  |  |  | 20% |  | 
0.0008 µM | 0.521 µM |  |  | CO/C(O)=C1\C(C)=NC(C)=C(C(=O)OCCCN2C(=O)c3ccccc3S2(=O)=O)C1c1cccc(Cl)c1Cl (centres undefined) | 3.6 | 686 | 0% | 35% | 0.012 mg/kg | 0.01 mg/kg | >15 min |  |  | 
0.107 µM |  |  |  | CC1=NC(C)=C(C(=O)OCCN2C(=O)c3ccccc3S2(=O)=O)C(c2cccc([N+](=O)[O-])c2)/C1=C(\O)OCC1CCCO1 (centres undefined) | <0.1 |  |  |  |  |  |  |  | 570 mg | 
0.0023 µM |  | 0.281 µM |  | CC1=NC(C)=C(C(=O)OCCN2C(=O)c3ccccc3S2(=O)=O)C(c2cccc(Cl)c2Cl)/C1=C(\O)OC(C)(C)C (centres undefined) | 1.3 | 122 | 0% | 36% | 0.014 mg/kg | 0.011 mg/kg | >15 min |  |  | 
0.0012 µM | 0.0186 µM |  |  | CC1=NC(C)=C(C(=O)OCCCN2C(=O)c3ccccc3S2(=O)=O)C(c2ccccc2[N+](=O)[O-])/C1=C(\O)OC(C)C (centres undefined) | 2.4 | 15 | 0.2% |  |  |  |  |  |  | 
0.349 µM |  |  |  | CC1=NC(C)=C(C(=O)OCCN2C(=O)c3ccccc3S2(=O)=O)C(c2ccccc2Cl)/C1=C(\O)OCC1CCCCO1 (centres undefined) | <0.1 |  |  |  |  |  |  |  | 510 mg | 
> 1 µM |  |  |  | CO/C(O)=C1\C(C)=NC(C)=C(C(=O)OCCN2C(=O)c3ccccc3S2(=O)=O)C1c1ccccc1C(F)(F)F (centres undefined) |  |  |  |  |  |  |  |  | 420 mg | 
> 1 µM |  |  |  | CC1=NC(C)=C(C(=O)OCCN2C(=O)c3ccccc3S2(=O)=O)C(c2ccccc2[N+](=O)[O-])/C1=C(\O)OCC1CCCCO1 (centres undefined) |  |  |  |  |  |  |  |  | 990 mg | 
0.0003 µM |  | 0.686 µM |  | CC1=NC(C)=C(C(=O)OCCN2C(=O)c3ccccc3S2(=O)=O)C(c2cccc(Cl)c2Cl)/C1=C(\O)OC(C)C (centres undefined) | 10 | 2744 | 0% | 8% |  |  |  |  |  | 
0.0005 µM | 0.0744 µM |  |  | CCO/C(O)=C1\C(C)=NC(C)=C(C(=O)OCCN2C(=O)c3ccccc3S2(=O)=O)C1c1ccccc1C(F)(F)F (centres undefined) | 5.8 | 152 | 14.5% |  |  |  |  |  |  | 
> 1 µM |  |  |  | CO/C(O)=C1\C(C)=NC(C)=C(C(=O)OCCN2C(=O)c3ccccc3S2(=O)=O)C1c1ccccc1Cl (centres undefined) |  |  |  |  |  |  |  |  | 610 mg | 
 |  |  | 0.0036 µM | CC1=NC(C)=C(C(=O)OCN2C(=O)c3ccccc3S2(=O)=O)C(c2ccccc2C(F)(F)F)/C1=C(\O)OCC1CCCCO1 (centres undefined) |  |  |  |  |  |  |  |  |  | 0.8

From ChEMBL document CHEMBL1126270, “Synthesis of 3-[(2,3-dihydro-1,1,3-trioxo-1,2-benzisothiazol-2-yl)alkyl] 1,4-dihydropyridine-3,5-dicarboxylate derivatives as calcium channel modulators” (J Med Chem, 1992)
